Laboratory results from ChEMBL document CHEMBL1145894, “Anti-herpes simplex virus activity of substituted 1-hydroxyacridones” (J Med Chem, 2003).
Activity calls are given as the source filed them. No cut-off for these calls is given here.

Tests used:
Human alphaherpesvirus 1 [1] = experiment: Inhibitory activity against HSV-1 in vero cells; type: functional, herpes simplex virus; conditions: Human alphaherpesvirus 1, Vero; read-out: ED50 (the source's name)
Summary of the method: (§1)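 Plaque-elimination assay. Cells were infected with 50–100 PFU of HSV-1 (KOS) or HSV-2 (186 or plaque-purified 186 stocks, 333, G) and adsorbed for 1 h, then overlaid with 0.5% FCS medium ± compound, in duplicate. After 2 days, wells were crystal-violet stained and plaques counted by eye; ED50 was taken from a sigmoidal nonlinear fit.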

Human alphaherpesvirus 2 [2] = experiment: Inhibitory activity against HSV-2 in vero cells; type: functional, herpes simplex virus; conditions: Human alphaherpesvirus 2, Vero; read-out: ED50 (the source's name); summary of the method: as §1
Vero = experiment: In vitro cytotoxic concentration in vero cells.; type: functional; conditions: Chlorocebus sabaeus
Summary of the method: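 Vero cell replication was measured by sulforhodamine B dye binding after 2 days of continuous compound exposure. CC50 is the concentration giving 50% inhibition relative to untreated control, calculated by nonlinear regression with a sigmoidal fit to dose-response data.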

herpes simplex virus [3] = experiment: Anti-HSV activity against HSV-2 (186, c2) strain; type: functional; summary of the method: as §1
[4] = Therapeutic index against HSV-2 (186, c2); conditions: herpes simplex virus; read-out: TI
Summary of the method: (§2)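 Selectivity (TI) was calculated as Vero CC50 (SRB assay, 2 days continuous treatment) divided by plaque-reduction ED50 against the given HSV strain in Vero cells, using 50–100 PFU inoculum and a 2-day incubation.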

herpes simplex virus [5] = experiment: Anti-HSV activity against HSV-2 (186, c4) strain; type: functional; summary of the method: as §1
[6] = Therapeutic index against HSV-2 (186, c4); conditions: herpes simplex virus; read-out: TI; summary of the method: as §2
herpes simplex virus [7] = experiment: Anti-HSV activity against HSV-2 (333) strain; type: functional; summary of the method: as §1
[8] = Therapeutic index against HSV-2 (333); conditions: herpes simplex virus; read-out: TI; summary of the method: as §2
herpes simplex virus [9] = experiment: Anti-HSV activity against HSV-2 (G) strain; type: functional; summary of the method: as §1
[10] = Therapeutic index against HSV-2 (G); conditions: herpes simplex virus; read-out: TI; summary of the method: as §2
herpes simplex virus [11] = experiment: Anti-HSV activity against HSV-2 (186) strain; type: functional; summary of the method: as §1
herpes simplex virus [12] = experiment: Anti-HSV activity against HSV-1 (KOS) strain; type: functional; summary of the method: as §1
[13] = Therapeutic index against HSV-1 (KOS); conditions: herpes simplex virus; read-out: TI; summary of the method: as §2
[14] = Therapeutic index (vero CC50/ED50) against HSV-1; conditions: herpes simplex virus, Vero cells; read-out: TI; summary of the method: as §2
[15] = Therapeutic index (vero CC50/ED50) against HSV-2; conditions: herpes simplex virus, Vero cells; read-out: TI; summary of the method: as §2
[16] = Therapeutic index (vero CC50/ED50) against HSV-2; NA= not active; conditions: herpes simplex virus; summary of the method: as §2
Human alphaherpesvirus 2 [17] = experiment: Inhibitory activity against HSV-2 in vero cells; NA= not active; type: functional, organism-based; conditions: herpes simplex virus; summary of the method: as §1
Human alphaherpesvirus 1 [18] = experiment: Inhibitory activity against HSV-1 in vero cells; NA= not active at 100 uM; type: functional, organism-based; conditions: herpes simplex virus; summary of the method: as §1
Human alphaherpesvirus 1 [19] = experiment: Inhibitory activity against HSV-1 in vero cells; NA= not active; type: functional, organism-based; conditions: herpes simplex virus; summary of the method: as §1
Human alphaherpesvirus 2 [20] = experiment: Inhibitory activity against HSV-2 in vero cells; NA= not active, at 50 uM no toxicity; type: functional, organism-based; conditions: herpes simplex virus; summary of the method: as §1

| SMILES | EC50 (Human alphaherpesvirus 1 [1]) | EC50 (Human alphaherpesvirus 2 [2]) | CC50 (Vero) | selectivity ratio [14] | other results |
| --- | --- | --- | --- | --- | --- |
| COc1cccc2c(O)c3c(O)cc(O)cc3nc12 | 2.2 µM | 0.6 µM | 30 µM | 13 | ED50 (herpes simplex virus [3]): 0.6 µM; selectivity ratio [4]: 50; ED50 (herpes simplex virus [5]): 1.2 µM; selectivity ratio [6]: 25; ED50 (herpes simplex virus [7]): 0.7 µM; selectivity ratio [8]: 43; ED50 (herpes simplex virus [9]): 0.5 µM; selectivity ratio [10]: 60; ED50 (herpes simplex virus [11]): 0.6 µM; ED50 (herpes simplex virus [12]): 2.2 µM; selectivity ratio [13]: 14; selectivity ratio [15]: 50 |
| Nc1nc2c(ncn2COCCO)c(=O)[nH]1 [ACYCLOVIR] | 0.5 µM | 2.5 µM | > 400 µM | > 800 | selectivity ratio [15]: > 160 |
| O=c1c2cccc(Cl)c2[nH]c2cc(O)cc(O)c12 | 4 µM | > 30 µM | 60 µM | 13 | TI [16]: Not Active |
| COc1cc(O)c2c(=O)c3cccc(Cl)c3[nH]c2c1 | > 50 µM | – | > 100 µM | – | ED50 (Human alphaherpesvirus 2 [17]): inactive |
| O=c1c2c(O)cc(O)cc2[nH]c2cccc(Cl)c12 | 10 µM | – | 70 µM | 7 | – |
| O=c1c2cccc(Cl)c2[nH]c2cc3ccccc3c(O)c12 | – | – | > 100 µM | – | ED50 (Human alphaherpesvirus 1 [18]): inactive |
| Cc1cccc2c(O)c3c(O)cc(O)cc3nc12 | 8 µM | 15 µM | 32 µM | 4 | selectivity ratio [15]: 2.1 |
| O=c1c2ccc(Cl)cc2[nH]c2cc(O)cc(O)c12 | 10 µM | – | 29 µM | 3 | TI [16]: Not Active |
| O=c1c2cc(Cl)ccc2[nH]c2cc(O)cc(O)c12 | 16 µM | 15 µM | 52 µM | 3.5 | selectivity ratio [15]: 3.5 |
| Cn1c2cc(O)cc(O)c2c(=O)c2cccc(Cl)c21 | > 50 µM | > 30 µM | 50 µM | – | – |
| Cc1cc(O)c2c(=O)c3cccc(Cl)c3[nH]c2c1 | – | – | 13 µM | – | ED50 (Human alphaherpesvirus 1 [19]): inactive; ED50 (Human alphaherpesvirus 2 [17]): inactive |
| O=c1c2ccccc2[nH]c2cc(O)cc(O)c12 | 45 µM | – | 68 µM | 1.5 | – |
| O=C(O)CP(=O)(O)O [FOSFONET] | 240 µM | – | 3500 µM | 29 | – |
| COc1cc(O)c2c(O)c3cccnc3nc2c1 | – | – | 5.5 µM | – | ED50 (Human alphaherpesvirus 2 [20]): inactive |

More lines, main results first:

| EC50 (Human alphaherpesvirus 1 [1]) | EC50 (Human alphaherpesvirus 2 [2]) | SMILES | CC50 (Vero) | selectivity ratio [14] | other results |
| --- | --- | --- | --- | --- | --- |
| > 100 µM | > 50 µM | COc1cc(O)c2c(=O)c3cccc(Cl)c3n(C)c2c1 | > 100 µM | – | – |
| – | > 10 µM | COc1cc(O)c2c(O)c3cc(OC)ccc3nc2c1 | > 50 µM | – | – |
| – | < 10 µM | COc1cc(O)c2c(O)c3cc(O)ccc3nc2c1 | 25 µM | – | – |
| 15 µM | – | Oc1cc(O)c2c(O)c3cc(O)ccc3nc2c1 | 40 µM | 2.7 | – |
| 12 µM | 20 µM | Oc1cc(O)c2c(O)c3cc(Cl)cc(Cl)c3nc2c1 | > 100 µM | > 5 | selectivity ratio [15]: > 8.3 |
| 44 µM | – | Cc1cccc2nc3cc(O)cc(O)c3c(O)c12 | 60 µM | 1.4 | – |
| – | > 50 µM | COc1cc(O)c2c(O)c3cccc(OC)c3nc2c1 | > 50 µM | – | – |
